{"data": "Assay results gathered from unrelated publications", "observed": "cell growth or viability"}
{"SMILES": "O=C1c2ccccc2C(=O)c2c(Oc3ccc(C(=O)C(Cl)Cl)cc3[N+](=O)[O-])cccc21", "cell line": "NCI-H1650", "method": "MTT", "concentration": "2.5 µM", "quantity": "inhibition", "value": "28.7%"}
{"SMILES": "C=CC(=O)c1cccnc1Nc1cc(C(F)(F)F)ccc1OCc1ccccc1", "cell line": "NCI-H28", "method": "CCK-8", "time": "72 h", "quantity": "GI50", "value": "11200 nM"}
{"SMILES": "O=C(c1ccc(Oc2ccc3oc(=O)ccc3c2)c([N+](=O)[O-])c1)C(Cl)Cl", "cell line": "NCI-H1650", "method": "MTT", "concentration": "2.5 µM", "quantity": "inhibition", "value": "96.8%"}
{"SMILES": "O=C(NO)c1ccc(CNc2nc3cccc(-c4ccc5c(c4)OCO5)n3n2)cc1", "cell line": "HT-29", "method": "SRB", "quantity": "GI50", "value": "510 nM"}
{"SMILES": "C=CC(=O)N1CCN(c2nc(=O)n(-c3c(C)ccnc3C(C)C)c3nc(-c4c(O)cccc4F)c(F)cc23)[C@@H](C)C1", "cell line": "NCI-H2122", "method": "ATP luminescence", "quantity": "IC50", "value": "90.1 nM"}
{"SMILES": "COc1nc(NCc2cn(-c3ccc(NC(=O)c4ccc(C(F)(F)F)cc4)cc3)nn2)nc(OC)n1", "cell line": "Caco-2", "method": "MTT", "time": "72 h", "quantity": "IC50", "value": "566 nM"}
{"SMILES": "COc1cccc(CNC[C@@](C)(O)[C@@H]2CC[C@@H](C)C[C@H]2OCc2ccccc2)c1", "cell line": "A2780", "method": "MTT", "concentration": "10 µM", "time": "72 h", "quantity": "inhibition", "value": "32.9%"}
{"SMILES": "O=C(O)c1ccccc1Nc1cccc(C(F)(F)F)c1", "cell line": "NCI-H28", "method": "CCK-8", "time": "72 h", "quantity": "GI50", "value": "> 40000 nM"}
{"SMILES": "C[C@@H]1CC[C@@H]([C@](C)(O)CNCc2ccccc2)[C@H](OCc2ccccc2)C1", "cell line": "A2780", "method": "MTT", "concentration": "30 µM", "time": "72 h", "quantity": "inhibition", "value": "94.3%"}
{"SMILES": "COc1nc(NCc2cn(-c3ccc(C(=O)Nc4ccc(F)cc4)cc3)nn2)nc(OC)n1", "cell line": "Caco-2", "method": "MTT", "time": "72 h", "quantity": "IC50", "value": "1030 nM"}
{"SMILES": "COc1ccc(CNC[C@@](C)(O)[C@@H]2CC[C@@H](C)C[C@H]2OCc2ccccc2)cc1", "cell line": "A2780", "method": "MTT", "concentration": "10 µM", "time": "72 h", "quantity": "inhibition", "value": "42.9%"}
{"SMILES": "CC(=O)OCCCOc1ccc(C(=O)C(Cl)Cl)cc1[N+](=O)[O-]", "cell line": "NCI-H1650", "method": "MTT", "concentration": "2.5 µM", "quantity": "inhibition", "value": "39.6%"}
{"SMILES": "COc1ccccc1CNC[C@@](C)(O)[C@@H]1CC[C@@H](C)C[C@H]1OCc1ccccc1", "cell line": "A2780", "method": "MTT", "concentration": "10 µM", "time": "72 h", "quantity": "inhibition", "value": "58.5%"}
{"SMILES": "COc1nc(NCc2cn(-c3ccc(C(=O)Nc4ccc(Br)cc4)cc3)nn2)nc(OC)n1", "cell line": "Caco-2", "method": "MTT", "time": "72 h", "quantity": "IC50", "value": "674 nM"}
{"SMILES": "COc1cccc2c1C(=O)c1c(O)c3c(c(O)c1C2=O)C[C@@](O)(C(=O)CO)C[C@@H]3O[C@H]1C[C@H](N)[C@H](O)[C@H](C)O1", "cell line": "Caco-2", "method": "MTT", "concentration": "6.25 µg/mL", "time": "48 h", "notes": "serum-free", "quantity": "viability", "value": "62.1%"}
{"SMILES": "C[C@@H]1CC[C@@H]([C@@](O)(CNCc2ccccc2)COCc2ccc(F)cc2)[C@H](OCc2ccc(F)cc2)C1", "cell line": "A2780", "method": "MTT", "concentration": "30 µM", "time": "72 h", "quantity": "inhibition", "value": "98.5%"}
{"SMILES": "CC(=O)c1ccc(Oc2ccc(C(=O)C(Cl)Cl)cc2[N+](=O)[O-])cc1", "cell line": "NCI-H1650", "method": "MTT", "concentration": "2.5 µM", "quantity": "inhibition", "value": "96.4%"}
{"SMILES": "C=C(F)C(=O)N1CCN(c2nc(OC[C@@H]3CCCN3C)nc3c2CCN(c2cccc4cccc(Cl)c24)C3)C[C@@H]1CC#N", "cell line": "HCC44", "method": "ATP luminescence", "quantity": "IC50", "value": "> 10000 nM"}
{"SMILES": "C[C@@H]1CC[C@@H]([C@](O)(CNCc2ccccc2)COCc2ccccc2)[C@H](OCc2ccccc2)C1", "cell line": "A2780", "method": "MTT", "concentration": "10 µM", "time": "72 h", "quantity": "inhibition", "value": "90.4%"}
{"SMILES": "CC(=O)Nc1ccc(Oc2ccc(C(=O)C(Cl)Cl)cc2[N+](=O)[O-])cc1", "cell line": "NCI-H1650", "method": "MTT", "concentration": "2.5 µM", "quantity": "inhibition", "value": "97.6%"}
{"SMILES": "C=CC(=O)NC1CCN(c2ncc3ncnc(Nc4ccc(Oc5ccc6c(c5)ncn6C)c(C)c4)c3n2)CC1", "cell line": "LoVo", "quantity": "EC50", "value": "11.8 nM"}
{"SMILES": "O=C(c1ccccc1)c1ccc(Oc2ccc(C(=O)C(Cl)Cl)cc2[N+](=O)[O-])cc1", "cell line": "NCI-H1650", "method": "MTT", "concentration": "2.5 µM", "quantity": "inhibition", "value": "96.5%"}
{"SMILES": "C[C@@H]1CC[C@@H]([C@](C)(O)Cn2ccnc2)[C@H](OCc2ccccc2)C1", "cell line": "A2780", "method": "MTT", "concentration": "30 µM", "time": "72 h", "quantity": "inhibition", "value": "39.5%"}
{"SMILES": "O=C(c1ccc(Oc2ccc(OCc3ccccc3)cc2)c([N+](=O)[O-])c1)C(Cl)Cl", "cell line": "NCI-H1650", "method": "MTT", "concentration": "2.5 µM", "quantity": "inhibition", "value": "96.9%"}
{"SMILES": "COc1ccc(C(=O)Nc2ccc(-n3cc(CNc4nc(OC)nc(OC)n4)nn3)cc2)cc1", "cell line": "Caco-2", "method": "MTT", "time": "72 h", "quantity": "IC50", "value": "722 nM"}
{"SMILES": "O=C(c1ccc(Oc2cccc(-c3ccccc3)c2)c([N+](=O)[O-])c1)C(Cl)Cl", "cell line": "NCI-H1650", "method": "MTT", "concentration": "2.5 µM", "quantity": "inhibition", "value": "97.2%"}
{"SMILES": "COc1ccc(COC[C@@](O)(CNCc2ccccc2)[C@@H]2CC[C@@H](C)C[C@H]2OCc2ccc(OC)cc2)cc1", "cell line": "A2780", "method": "MTT", "concentration": "10 µM", "time": "72 h", "quantity": "inhibition", "value": "98%"}
